The target in data set [1] is Voltage-gated inwardly rectifying potassium channel KCNH2 (Homo sapiens, UniProt Q12809). The data set is described as follows: Displacement of [3H]dofetilide from human ERG channel expressed in HEK293 cells. The class given is cell-based.
Data set [2] addresses T1, 5-hydroxytryptamine receptor 1A (Homo sapiens, UniProt P08908).
T1 sequence (P08908 whole entry): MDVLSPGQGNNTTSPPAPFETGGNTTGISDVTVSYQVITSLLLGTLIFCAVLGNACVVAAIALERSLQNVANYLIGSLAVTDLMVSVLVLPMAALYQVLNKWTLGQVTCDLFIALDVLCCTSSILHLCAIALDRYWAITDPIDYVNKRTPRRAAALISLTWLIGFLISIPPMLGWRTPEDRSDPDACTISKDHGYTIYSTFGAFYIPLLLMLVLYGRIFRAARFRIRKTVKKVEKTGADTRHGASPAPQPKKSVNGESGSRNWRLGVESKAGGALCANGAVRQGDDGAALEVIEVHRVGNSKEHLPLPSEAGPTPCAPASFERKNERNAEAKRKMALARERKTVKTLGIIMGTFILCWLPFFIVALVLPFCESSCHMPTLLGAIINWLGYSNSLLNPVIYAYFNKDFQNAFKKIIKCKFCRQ
The data set is described as follows: (§1) Displacement of [3H]8OHDPAT from human 5HT1A receptor. In a few lines:
(§2)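 Radioligand competition binding on cloned human receptor membranes: [3H]8-OH-DPAT for 5-HT1A; CHO-cell D2L membranes with [3H]spiperone. Membranes plus radioligand with or without varying compound concentrations. Bound and free separated by vacuum filtration; bound counted by liquid scintillation. Concentration–percent inhibition of specific binding fit by nonlinear regression to IC50.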
For orientation: Loss of bound radioactivity is the signal in a displacement assay; it reports binding, not function.

In data set [3] the target is T2, 5-hydroxytryptamine receptor 1A (Homo sapiens) (UniProt P08908).
T2 sequence (whole entry): T1 sequence (P08908 whole entry)
Described as §1. In a few lines: as §2

In data set [4] the target is 5-hydroxytryptamine receptor 2A (Homo sapiens, UniProt P28223). The data set is described as follows: Displacement of [3H]ketanserin from human 5HT2A receptor expressed in Swiss 3T3 cells. The class given is cell-based. In a few lines:
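Membranes from Swiss 3T3 cells expressing human 5-HT2A, labeled with [3H]ketanserin, incubated with or without varying compound concentrations. Vacuum filtration separated unbound label; bound label read by liquid scintillation. IC50 from nonlinear-regression fit of concentration vs percent inhibition of specific binding. Ki reported as geometric mean of at least three experiments.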

Data set [5] deals with T3, Alpha-1A adrenergic receptor (Rattus norvegicus, UniProt P43140).
T3 sequence (P43140 whole entry): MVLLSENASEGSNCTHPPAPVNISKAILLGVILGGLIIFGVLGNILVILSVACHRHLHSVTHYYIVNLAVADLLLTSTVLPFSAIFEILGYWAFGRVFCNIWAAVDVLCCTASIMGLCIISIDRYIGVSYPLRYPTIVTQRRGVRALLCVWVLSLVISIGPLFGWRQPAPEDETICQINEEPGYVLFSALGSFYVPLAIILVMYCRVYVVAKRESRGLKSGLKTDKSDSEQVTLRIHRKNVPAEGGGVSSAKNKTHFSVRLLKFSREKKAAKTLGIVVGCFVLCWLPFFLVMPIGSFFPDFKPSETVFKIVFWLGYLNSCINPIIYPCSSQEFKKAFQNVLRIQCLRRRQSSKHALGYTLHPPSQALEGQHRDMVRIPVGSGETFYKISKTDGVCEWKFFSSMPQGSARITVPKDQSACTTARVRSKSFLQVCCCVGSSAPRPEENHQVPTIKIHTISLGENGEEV
The data set is described as follows: Displacement of [3H]prazosin from rat adrenergic alpha1A receptor expressed in fibroblast cells. The class given is cell-based. An outline of the steps:
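Cloned rat alpha1a receptor in fibroblast cell membranes; [3H]prazosin as radioligand, incubated with or without a range of compound concentrations. Filtration under vacuum removed free label; bound measured by liquid scintillation counting. Percent inhibition of specific binding vs concentration fit by nonlinear regression for IC50.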

For data set [6], the target named is T4, D(2) dopamine receptor (Homo sapiens, UniProt P14416). The data set is described as follows: Displacement of [3H]spiperone from human D2L receptor expressed in CHO cells. The class given is cell-based. In a few lines:
as §2

In data set [7] the target is T4, D(2) dopamine receptor. Nature of the data set: Displacement of [3H]spiperone from human D2L receptor expressed in CHO cells at 100 nM. The class given is cell-based.

pKi: −log10 of the molar value.

This is an account of results in ChEMBL document CHEMBL1140829, “1-Aminoindanes as novel motif with potential atypical antipsychotic properties” (Bioorg Med Chem Lett, 2008).

Sequence of 5-hydroxytryptamine receptor 2A (P28223 whole entry): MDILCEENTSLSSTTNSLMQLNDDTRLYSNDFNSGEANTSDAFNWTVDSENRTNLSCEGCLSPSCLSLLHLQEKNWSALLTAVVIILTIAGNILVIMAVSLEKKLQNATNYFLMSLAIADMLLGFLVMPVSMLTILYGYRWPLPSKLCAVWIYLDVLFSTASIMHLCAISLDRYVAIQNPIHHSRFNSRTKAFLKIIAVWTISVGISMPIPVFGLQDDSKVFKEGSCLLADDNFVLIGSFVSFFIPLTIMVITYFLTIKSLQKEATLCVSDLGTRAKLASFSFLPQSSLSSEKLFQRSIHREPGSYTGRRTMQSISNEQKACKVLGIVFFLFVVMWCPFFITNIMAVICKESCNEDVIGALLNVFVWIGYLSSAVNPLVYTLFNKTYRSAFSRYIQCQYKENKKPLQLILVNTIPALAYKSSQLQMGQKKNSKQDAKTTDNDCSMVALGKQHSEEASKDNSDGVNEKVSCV
Sequence of Voltage-gated inwardly rectifying potassium channel KCNH2 (Q12809 whole entry): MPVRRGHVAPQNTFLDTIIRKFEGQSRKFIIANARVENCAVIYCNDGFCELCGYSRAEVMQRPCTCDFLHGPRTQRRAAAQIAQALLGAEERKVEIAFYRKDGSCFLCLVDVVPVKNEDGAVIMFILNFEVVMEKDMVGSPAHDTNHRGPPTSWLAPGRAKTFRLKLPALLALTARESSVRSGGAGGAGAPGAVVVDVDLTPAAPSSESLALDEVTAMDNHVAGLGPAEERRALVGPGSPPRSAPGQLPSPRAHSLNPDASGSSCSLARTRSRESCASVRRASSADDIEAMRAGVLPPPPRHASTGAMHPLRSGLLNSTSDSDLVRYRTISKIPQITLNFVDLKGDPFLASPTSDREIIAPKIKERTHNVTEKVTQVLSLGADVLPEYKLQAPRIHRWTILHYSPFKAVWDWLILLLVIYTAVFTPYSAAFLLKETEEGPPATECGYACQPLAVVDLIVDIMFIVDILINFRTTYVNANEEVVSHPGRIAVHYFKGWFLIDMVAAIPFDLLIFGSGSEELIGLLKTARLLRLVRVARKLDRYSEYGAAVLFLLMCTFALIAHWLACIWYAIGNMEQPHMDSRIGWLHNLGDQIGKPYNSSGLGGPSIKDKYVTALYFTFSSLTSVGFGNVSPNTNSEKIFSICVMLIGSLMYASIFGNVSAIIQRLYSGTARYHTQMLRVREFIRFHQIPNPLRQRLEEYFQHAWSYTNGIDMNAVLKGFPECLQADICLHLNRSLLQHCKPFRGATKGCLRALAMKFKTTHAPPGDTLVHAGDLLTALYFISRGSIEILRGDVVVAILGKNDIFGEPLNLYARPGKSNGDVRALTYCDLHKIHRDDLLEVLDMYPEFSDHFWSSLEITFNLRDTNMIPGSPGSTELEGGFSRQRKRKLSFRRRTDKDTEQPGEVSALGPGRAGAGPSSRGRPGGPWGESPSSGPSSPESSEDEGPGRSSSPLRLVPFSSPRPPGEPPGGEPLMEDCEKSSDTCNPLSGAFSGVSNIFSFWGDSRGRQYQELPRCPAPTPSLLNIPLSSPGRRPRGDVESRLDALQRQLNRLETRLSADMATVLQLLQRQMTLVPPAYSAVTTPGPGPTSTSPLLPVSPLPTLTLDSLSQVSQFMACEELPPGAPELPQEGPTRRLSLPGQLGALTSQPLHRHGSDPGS
T4 sequence (P14416 whole entry): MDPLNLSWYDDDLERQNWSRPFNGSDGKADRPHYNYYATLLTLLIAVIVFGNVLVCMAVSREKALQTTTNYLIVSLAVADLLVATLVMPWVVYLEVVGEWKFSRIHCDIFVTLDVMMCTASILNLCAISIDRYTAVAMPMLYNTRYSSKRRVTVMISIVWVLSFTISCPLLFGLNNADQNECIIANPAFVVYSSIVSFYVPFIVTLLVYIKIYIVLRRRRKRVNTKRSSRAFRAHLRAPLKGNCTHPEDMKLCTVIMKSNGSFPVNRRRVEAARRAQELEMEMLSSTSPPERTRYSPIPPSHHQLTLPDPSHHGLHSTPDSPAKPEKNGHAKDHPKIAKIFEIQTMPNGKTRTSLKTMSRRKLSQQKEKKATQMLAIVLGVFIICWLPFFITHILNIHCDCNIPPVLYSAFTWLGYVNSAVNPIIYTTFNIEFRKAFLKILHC

As a reminder, the pKi is the negative decadic logarithm of the Ki, by convention in mol/L. A high value points to a small Ki. With `O=C(NC1CCc2ccc(CCN3CCN(c4nsc5ccccc45)CC3)cc21)c1ccc(Cl)cc1` (centres undefined), the pKi is 6.78 in data set [1]; 7.25 in data set [2]; 10.00 in data set [4]; 8.25 in data set [5]; 8.30 on D(2) dopamine receptor [6]. The same compound returned an Intrinsic activity in data set [3] of 60%.

On to `CC(=O)NC1CCc2ccc(CCN3CCN(c4nsc5ccccc45)CC3)cc21` (centres undefined), for which the negative-log Ki (pKi) was 6.05 in data set [1]; 8.12 in data set [2]; 11.00 in data set [4]; 8.87 in data set [5]; 7.66 on D(2) dopamine receptor [6]. The Intrinsic activity in data set [3] amounted to 60%.

In the case of `CCCC(=O)NC1CCc2cc(CCN3CCN(c4nsc5ccccc45)CC3)ccc21` (centres undefined), the pKi was 6.57 in data set [1], 8.70 in data set [2], 9.30 in data set [4] and 9.05 in data set [5]. In data set [3], this compound returned an Intrinsic activity of 60%. For the same compound, the Activity on D(2) dopamine receptor [7] is 21%.

For the compound `CCCC(=O)NC1CCc2ccc(CCN3CCN(c4nsc5ccccc45)CC3)cc21` (centres undefined), the pKi in data set [2] is 8.26; in data set [4], 9.35; in data set [5] it was 8.40; at D(2) dopamine receptor [6] it was 7.57. This compound also had an Intrinsic activity in data set [3] of 60%.

On to `CC(C)C(=O)NC1CCc2ccc(CCN3CCN(c4nsc5ccccc45)CC3)cc21` (centres undefined), for which the pKi in data set [1] was 6.56; in data set [2], 7.92; in data set [4], 9.12; in data set [5], 8.44; at D(2) dopamine receptor [6], 7.17.

With `O=C(NC1CCc2cc(CCN3CCN(c4nsc5ccccc45)CC3)ccc21)C1CC1` (centres undefined), the pKi in data set [1] is 6.86; in data set [2], 8.70; in data set [4], 9.35; in data set [5], 9.14. Also, the Activity at D(2) dopamine receptor [7] was found to be 27%.

As to `O=C(NC1CCc2ccc(CCN3CCN(c4nsc5ccccc45)CC3)cc21)C(F)(F)F` (centres undefined), the pKi in data set [1] was 7.00; in data set [2] it was 8.31; in data set [5] it was 8.72; on D(2) dopamine receptor [6], 8.00.

For the compound `CC(C)C(=O)NC1CCc2cc(CCN3CCN(c4nsc5ccccc45)CC3)ccc21` (centres undefined), the pKi was 6.66 in data set [1], 9.00 in data set [2], 9.19 in data set [4] and 9.31 in data set [5]. On D(2) dopamine receptor [7], this compound returned an Activity of 17%.

As to `O=C(NC1CCc2ccc(CCN3CCN(c4nsc5ccccc45)CC3)cc21)c1ccno1` (centres undefined), the negative-log Ki (pKi) is 6.82 in data set [1], 8.19 in data set [2], 10.10 in data set [4] and 8.73 in data set [5].

For `O=C(NC1CCc2ccc(CCN3CCN(c4nsc5ccccc45)CC3)cc21)c1ccco1` (centres undefined), the pKi in data set [1] was 7.46; in data set [2], 8.10; in data set [4] it was 9.26; in data set [5], 8.86; on D(2) dopamine receptor [6], 8.30.

Take `NC1CCc2ccc(CCN3CCN(c4nsc5ccccc45)CC3)cc21` (centres undefined): the negative logarithm of the Ki (pKi) in data set [1] was 6.21; in data set [2], 8.70; in data set [4], 10.05; in data set [5], 8.57; on D(2) dopamine receptor [6] it was 7.68. The compound also returned an Intrinsic activity in data set [3] of 60%.

As for `CC(=O)NC1CCc2cc(CCN3CCN(c4nsc5ccccc45)CC3)ccc21` (centres undefined), the pKi was 5.66 in data set [1]; 8.96 in data set [2]; 9.48 in data set [4]; 8.50 in data set [5]; 7.82 at D(2) dopamine receptor [6]. Moreover, the Intrinsic activity in data set [3] stood at 60%.

On to `O=C(NC1CCc2ccc(CCN3CCN(c4nsc5ccccc45)CC3)cc21)c1ccc(F)cc1` (centres undefined), for which the pKi in data set [1] is 7.11; in data set [2], 7.18; in data set [4], 8.61; in data set [5], 7.99; at D(2) dopamine receptor [6] it was 8.22.

`O=C1Cc2cc(CCN3CCN(c4nsc5ccccc45)CC3)c(Cl)cc2N1` [ZIPRASIDONE]: the Activity result in data set [1] (human, hek293) is reported as “Not Active”. For the same compound, the pKi was 8.40 in data set [2] and 9.30 in data set [5].

For the compound `O=C(NC1CCc2cc(CCN3CCN(c4nsc5ccccc45)CC3)ccc21)c1cccnc1` (centres undefined), the negative logarithm of the Ki (pKi) is 6.69 in data set [1]; 8.11 in data set [2]; 9.17 in data set [4]; 7.76 in data set [5]; 8.30 on D(2) dopamine receptor [6]. In data set [3], this compound displayed an Intrinsic activity of 60%.

As to `CCC(=O)NC1CCc2ccc(CCN3CCN(c4nsc5ccccc45)CC3)cc21` (centres undefined), the pKi was 6.79 in data set [1]; 8.30 in data set [2]; 11.00 in data set [4]; 8.52 in data set [5]; 7.47 on D(2) dopamine receptor [6].

Take `CCC(=O)NC1CCc2cc(CCN3CCN(c4nsc5ccccc45)CC3)ccc21` (centres undefined): the pKi is 6.74 in data set [1], 8.70 in data set [2], 9.60 in data set [4] and 9.35 in data set [5]. Also, the Intrinsic activity in data set [3] was 60%. This compound also had an Activity at D(2) dopamine receptor [7] of 21%.

`O=C(NC1CCc2cc(CCN3CCN(c4nsc5ccccc45)CC3)ccc21)C(F)(F)F` (centres undefined): the pKi in data set [2] was 9.00; in data set [4], 9.82; in data set [5], 9.52; on D(2) dopamine receptor [6], 8.10. The compound also returned an Intrinsic activity in data set [3] of 60%.

Regarding `Cc1ccc(C(=O)NC2CCc3ccc(CCN4CCN(c5nsc6ccccc56)CC4)cc32)cc1` (centres undefined), the pKi was 6.71 in data set [1]; 7.55 in data set [2]; 8.52 in data set [4]; 7.87 in data set [5]; 7.82 at D(2) dopamine receptor [6].

For `O=C(CCc1ccccc1)NC1CCc2ccc(CCN3CCN(c4nsc5ccccc45)CC3)cc21` (centres undefined), the pKi was 7.43 in data set [2], 9.02 in data set [4], 7.99 in data set [5] and 7.48 at D(2) dopamine receptor [6]. This compound also returned an Intrinsic activity in data set [3] of 60%.

As to `O=C(Cc1ccccc1)NC1CCc2ccc(CCN3CCN(c4nsc5ccccc45)CC3)cc21` (centres undefined), the pKi in data set [2] was 7.68; in data set [4] it was 10.40; in data set [5] it was 8.28; at D(2) dopamine receptor [6] it was 7.59. The compound further registered an Intrinsic activity in data set [3] of 60%.

`O=C(NC1CCc2ccc(CCN3CCN(c4nsc5ccccc45)CC3)cc21)c1ccccc1` (centres undefined): the negative logarithm of the Ki (pKi) in data set [2] is 7.38; in data set [4], 8.32; in data set [5], 7.96; on D(2) dopamine receptor [6] it was 7.66.

For the compound `O=C(NC1CCc2ccc(CCN3CCN(c4nsc5ccccc45)CC3)cc21)C1CC1` (centres undefined), the negative logarithm of the Ki (pKi) in data set [1] is 7.46; in data set [2], 7.92; in data set [4] it was 9.52; in data set [5], 8.65; on D(2) dopamine receptor [6] it was 7.68. The Intrinsic activity in data set [3] turned out to be 60%.

As for `O=C(NC1CCc2cc(CCN3CCN(c4nsc5ccccc45)CC3)ccc21)c1ccc(F)cc1` (centres undefined), the pKi in data set [1] was 6.87; in data set [2] it was 8.11; in data set [4], 8.78; in data set [5], 7.81; at D(2) dopamine receptor [6], 8.00. The compound further yielded an Intrinsic activity in data set [3] of 60%.

On to `O=C(NC1CCc2ccc(CCN3CCN(c4nsc5ccccc45)CC3)cc21)c1cccnc1` (centres undefined), for which the pKi in data set [1] was 6.45; in data set [2], 8.35; in data set [4], 9.02; in data set [5] it was 8.48; at D(2) dopamine receptor [6], 8.22.
